TAAR1 agonist = agonists of human TAAR1. actives 0.99% (n = 360,000). activation, % at 3 µM. Q96RJ0. AID 624467. CHO RD-HGA16 TAAR1, Fluo-8 calcium fluorescence; vehicle wells 0%, saturating PEA agonist 100%;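 active means activation above the mean activation of all test compounds in the run plus 3 SD, cut at about 38% in these data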
Target sequence (Q96RJ0 whole entry, looked up): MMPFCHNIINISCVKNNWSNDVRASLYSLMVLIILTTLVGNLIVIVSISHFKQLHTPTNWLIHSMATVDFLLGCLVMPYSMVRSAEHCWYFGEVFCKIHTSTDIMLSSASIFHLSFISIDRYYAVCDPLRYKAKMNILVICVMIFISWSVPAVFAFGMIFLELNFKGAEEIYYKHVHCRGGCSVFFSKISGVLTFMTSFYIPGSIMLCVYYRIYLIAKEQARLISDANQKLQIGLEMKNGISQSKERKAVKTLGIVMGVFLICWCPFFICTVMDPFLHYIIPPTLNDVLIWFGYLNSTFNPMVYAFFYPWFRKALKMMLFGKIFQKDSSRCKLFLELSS
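Repeats: no replicates (n 1) | Material: CHO-derived RD-HGA16 cells with stable Gα16 and human TAAR1 | Technique: Kinetic Fluo-8 calcium fluorescence | Schedule: 17-24 h seeding, 75 min 37 °C dye, 30 min RT | Evaluation: % activation from peak over basal fluorescence ratio, DMSO-to-PEA scaled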
OX1R antag-1 = blocks the human orexin 1 receptor; O43613; CHO/OX1R cells, Fluo-8 calcium fluorescence, orexin A; inhibition, % at 5 µM; actives 0.43% (n = 330,000); AID 434989;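 active means inhibition above its plate's threshold, mean inhibition of all tested compounds on the plate plus 3 SD, cut at about 37% in these data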
Target sequence (O43613 whole entry, looked up): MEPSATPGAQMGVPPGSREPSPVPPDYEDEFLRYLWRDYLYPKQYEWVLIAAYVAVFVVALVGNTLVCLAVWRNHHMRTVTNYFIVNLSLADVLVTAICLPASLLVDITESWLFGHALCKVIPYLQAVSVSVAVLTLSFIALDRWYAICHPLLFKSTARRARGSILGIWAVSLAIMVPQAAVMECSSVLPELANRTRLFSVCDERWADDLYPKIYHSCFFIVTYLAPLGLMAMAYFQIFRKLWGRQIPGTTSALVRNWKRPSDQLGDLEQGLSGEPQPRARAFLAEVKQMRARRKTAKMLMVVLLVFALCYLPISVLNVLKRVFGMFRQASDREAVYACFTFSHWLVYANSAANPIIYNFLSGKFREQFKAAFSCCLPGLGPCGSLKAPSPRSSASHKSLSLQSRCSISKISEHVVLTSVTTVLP
TAAR1 antag = human TAAR1 antagonism. actives 1.5% (n = 360,000). CHO RD-HGA16 TAAR1, Fluo-8 calcium fluorescence, antagonist. inhibition, % at 3 µM. Q96RJ0;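 active means inhibition above a per-plate cutoff, the mean inhibition of test compounds on that plate plus 3 SD, cut at about 49% in these data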
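Material: RD-HGA16 CHO cells with stable hTAAR1 and Gα16; Dosing: single nominal final test compound concentration of 3 µM; Schedule: seeding 17-24 h prior, 75-min 37 °C, 30-min RT dye loading; Detection: kinetic Fluo-8 calcium fluorescence measurement; Measure: % inhibition from peak post-agonist over basal fluorescence ratio; Benchmarks: vehicle and agonist controls.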
CHO parental Ca = counter-screen for OX1R antagonists: effect in parental CHO cells | parental CHO-K1, ATP-induced calcium, Fluo-8 fluorescence | inhibition, % at 5.6 µM | actives 0.63% (n = 330,000) | AID 463079;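 active means inhibition above that plate's mean sample inhibition plus 3 SD, cut at about 26% in these data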
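Assay system: untransfected parental CHO cell line. Also added: ATP agonist challenge. Dosing: one dose, 5.6 µM nominal. Measured by: Fluo-8 fluorescence. Read-out: % inhibition. Benchmarks: ATP wells versus no-ATP DMSO wells. Repeats: no replicates.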
OX1R antag-2 = blocks the human orexin 1 receptor. O43613. actives 1.8% (n = 330,000). AID 485270. inhibition, % at 6.6 µM. OX1R-expressing cells, FRET antagonist read-out; in the data active means inhibition mostly above about 38%, no sharp cut-off; inactive means mostly below about 40%
TAAR1 nonsel count = nonselective antagonist in TAAR1 antagonist counter-screen; shares compounds with TAAR1 antag; counterscreen cell line, calcium fluorescence, antagonist mode; inhibition, % at 3 µM; actives 77% (n = 2,400); AID 651780; in the data active means inhibition above about 22%;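 further: CHO-Ga16 host cells stimulated with ATP at an EC80 level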
TAAR1 antag conf = human TAAR1 antagonism, confirmed | inhibition, % at 3 µM | AID 651785 | actives 40% (n = 2,400) | shares compounds with TAAR1 antag | TAAR1-expressing cells, fluorescence antagonist read-out; in the data active means inhibition above about 49%;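 further: CHO-Ga16 host cells challenged with agonist PEA near its EC80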
Ga16 nonsel ag = nonselective Ga16 agonist in TAAR1 antagonist counter-screen | shares compounds with TAAR1 antag | Ga16-expressing cells, calcium fluorescence, agonist counterscreen | activation, % at 3 µM | actives 18% (n = 2,400) | AID 651953; in the data active means activation above about 12%
TAAR1 ag counter = counter-screen for human TAAR1 antagonists: TAAR1 agonists | hTAAR1 cell line, fluorescence activation, agonist mode | activation, % at 3 µM | shares compounds with TAAR1 antag | AID 651955 | actives 2% (n = 2,400); in the data active means activation above about 37%;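 further: CHO cells stably expressing TAAR1 with calcium dye readout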
Numbers stand for hits. Hits are enriched below; roughly 3.9% of the tested compounds scored in any of these assays.

How did O=C(NCc1ccccc1)c1cc(-c2ccncc2)nc2ccccc12 do in these assays?
TAAR1 agonist: inactive; OX1R antag-1: inactive; TAAR1 antag: inactive; CHO parental Ca: inactive; OX1R antag-2: inactive

How did O=C(CCCCCN1C(=O)[C@@H]2Cc3ccccc3CN2C1=O)Nc1cccc(F)c1 do in these assays?
TAAR1 agonist: inactive; OX1R antag-1: inactive; TAAR1 antag: 67.0; CHO parental Ca: inactive; OX1R antag-2: inactive; TAAR1 nonsel count: 41.8; TAAR1 antag conf: 59.8; Ga16 nonsel ag: 13.4; TAAR1 ag counter: inactive

How did O=C(CCC1CCCCC1)Nc1ccc(C(=O)c2ccncc2)cc1 do in these assays?
TAAR1 agonist: inactive; OX1R antag-1: inactive; TAAR1 antag: 66.4; CHO parental Ca: inactive; OX1R antag-2: inactive; TAAR1 nonsel count: 36.4; TAAR1 antag conf: 55.5; Ga16 nonsel ag: inactive; TAAR1 ag counter: inactive

Results for COC(=O)C(C(=O)OC)c1cc2c(cc1CNS(=O)(=O)c1ccc(C)cc1)OCO2 ?
TAAR1 agonist: inactive; TAAR1 antag: inactive

What do the screens show for `Cc1c(C)n(C)c2ccc(C(=O)NCCCN3CCCC3)cc12`?
TAAR1 agonist: inactive; OX1R antag-1: inactive; TAAR1 antag: inactive; CHO parental Ca: inactive; OX1R antag-2: inactive

Results for CC(C)(Cc1ccc(O)cc1)NC(=O)CC(=O)N/N=C/c1ccc(Cl)cc1 ?
TAAR1 agonist: inactive; OX1R antag-1: inactive; TAAR1 antag: 74.3; CHO parental Ca: inactive; OX1R antag-2: inactive; TAAR1 nonsel count: inactive; TAAR1 antag conf: 79.6; Ga16 nonsel ag: inactive; TAAR1 ag counter: 43.0

How did COc1cc(/C=N/NC(=O)c2cccnc2)ccc1OC(=O)c1ccco1 do in these assays?
TAAR1 agonist: inactive; OX1R antag-1: inactive; TAAR1 antag: inactive; CHO parental Ca: inactive; OX1R antag-2: inactive

What do the screens show for `COc1ccc(C2=NOC(Cn3nc(-c4ccccc4)cc3C(=O)NCc3cccc(Br)c3)C2)cc1` (stereo unspecified)?
TAAR1 agonist: inactive; OX1R antag-1: inactive; TAAR1 antag: inactive; CHO parental Ca: inactive; OX1R antag-2: inactive

How did O/N=C/c1cn(-c2ccccc2)nn1 do in these assays?
TAAR1 agonist: inactive; OX1R antag-1: inactive; TAAR1 antag: inactive; CHO parental Ca: inactive; OX1R antag-2: inactive

What do the screens show for `O=C(COc1ccccc1Cl)Nc1nc(-c2ccncc2)cs1`?
TAAR1 agonist: inactive; OX1R antag-1: inactive; TAAR1 antag: 64; CHO parental Ca: inactive; OX1R antag-2: inactive; TAAR1 nonsel count: 43; TAAR1 antag conf: 58; Ga16 nonsel ag: 13; TAAR1 ag counter: inactive

Results for O=C1[C@H](c2ccccc2)[C@@H](c2ccncc2)N1c1ccncc1 ?
TAAR1 agonist: inactive; TAAR1 antag: inactive

What do the screens show for `O=C(COc1cccc(NC(=O)c2cccc([N+](=O)[O-])c2)c1)c1ccc(F)cc1`?
TAAR1 agonist: inactive; OX1R antag-1: inactive; TAAR1 antag: 77.5; CHO parental Ca: inactive; OX1R antag-2: inactive; TAAR1 nonsel count: 38.5; TAAR1 antag conf: 57.9; Ga16 nonsel ag: 12.2; TAAR1 ag counter: inactive

Results for CO[C@@H]1CN(C)C(=O)c2ccc(NS(=O)(=O)c3c(C)noc3C)cc2OC[C@@H](C)NC[C@@H]1C ?
TAAR1 agonist: inactive; TAAR1 antag: inactive

Results for COC(=O)/C=C1\SC(=Nc2ccc(Cl)c(Cl)c2)NC1=O ?
TAAR1 agonist: inactive; OX1R antag-1: inactive; TAAR1 antag: inactive; CHO parental Ca: inactive; OX1R antag-2: inactive

How did O=Cc1ccc(N2CCCC2)o1 do in these assays?
TAAR1 agonist: inactive; OX1R antag-1: inactive; TAAR1 antag: inactive; CHO parental Ca: inactive; OX1R antag-2: inactive

What do the screens show for `COC(=O)C1=C(C)N(Cc2ccc(C(F)(F)F)cc2)C(=NCc2ccccc2)NC1c1cccc(Cl)c1` (stereo unspecified)?
TAAR1 agonist: inactive; TAAR1 antag: 60; TAAR1 nonsel count: 39; TAAR1 antag conf: inactive; Ga16 nonsel ag: 13; TAAR1 ag counter: inactive

What do the screens show for `O=[N+]([O-])c1ccc(-c2ccc(S(=O)(=O)N3CCOCC3)cc2)cc1`?
TAAR1 agonist: inactive; OX1R antag-1: inactive; TAAR1 antag: inactive; CHO parental Ca: inactive; OX1R antag-2: inactive

How did COC(=O)c1cn(-c2nc3ccccc3s2)nn1 do in these assays?
TAAR1 agonist: inactive; TAAR1 antag: inactive

What do the screens show for `COC(=O)c1cc2c(c3c4cc(OC)ccc4n(C(=O)c4ccccc4)c13)C(=O)N(Cc1ccco1)C2`?
TAAR1 agonist: inactive; TAAR1 antag: 65.4; TAAR1 nonsel count: 29.4; TAAR1 antag conf: 49.6; Ga16 nonsel ag: inactive; TAAR1 ag counter: inactive

Results for COCCN(CC(=O)Nc1cccc(C)c1C)C(=O)c1cc(-c2ccncc2)nc2ccccc12 ?
TAAR1 agonist: inactive; OX1R antag-1: inactive; TAAR1 antag: 74.3; CHO parental Ca: inactive; OX1R antag-2: inactive; TAAR1 nonsel count: 31.3; TAAR1 antag conf: 55.9; Ga16 nonsel ag: inactive; TAAR1 ag counter: inactive

How did CCc1cc2c(nc1CC)CCCN2S(=O)(=O)c1ccc(C(F)(F)F)cc1 do in these assays?
TAAR1 agonist: inactive; TAAR1 antag: inactive

How did O=C(/C=C/c1ccc(Cl)cc1)N1CCN(c2c(Cl)cccc2[N+](=O)[O-])CC1 do in these assays?
TAAR1 agonist: inactive; OX1R antag-1: inactive; TAAR1 antag: inactive; CHO parental Ca: inactive; OX1R antag-2: inactive

Results for COc1ccc(C(=O)Nc2cc(C(F)(F)F)ccc2Cl)cc1OC ?
TAAR1 agonist: inactive; OX1R antag-1: inactive; TAAR1 antag: inactive; CHO parental Ca: inactive; OX1R antag-2: inactive

How did O=C(OCC(=O)N1CCc2ccccc21)c1c2c(nc3ccccc13)CCCC2 do in these assays?
TAAR1 agonist: inactive; OX1R antag-1: inactive; TAAR1 antag: 57; CHO parental Ca: inactive; OX1R antag-2: inactive; TAAR1 nonsel count: 24; TAAR1 antag conf: inactive; Ga16 nonsel ag: inactive; TAAR1 ag counter: inactive

Results for CC1CCCCC12NC(=O)N(CC(=O)OCC(=O)Nc1ccc(F)cc1[N+](=O)[O-])C2=O (stereo unspecified) ?
TAAR1 agonist: inactive; OX1R antag-1: inactive; TAAR1 antag: 76; CHO parental Ca: inactive; OX1R antag-2: inactive; TAAR1 nonsel count: 32; TAAR1 antag conf: 53; Ga16 nonsel ag: inactive; TAAR1 ag counter: inactive
